From ChEMBL document CHEMBL4765370, “Design, synthesis, and biological evaluation of aryl piperazines with potential as antidiabetic agents via the stimulation of glucose uptake and inhibition of NADH:ubiquinone oxidoreductase” (Eur J Med Chem, 2020)

Tests used:
C2C12 = test: Induction of glucose uptake in mouse C2C12 cells assessed as [3H]2-deoxyglucose uptake preincubated for 16 hrs followed by followed by [3H]2-deoxyglucose addition and measured after 10 mins by liquid scintillation counting method; type: functional
Summary of the method: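 C2C12 mouse myoblasts were grown in high-glucose DMEM with 10% FBS. At 80% confluence they were differentiated into myotubes with 2% horse serum. Myotubes were exposed to compound (10 µM) for 16 h in medium with 0.1% horse serum, then washed with KRB pH 7.4 and given 1 µCi/mL [3H]-2-deoxyglucose for 10 min at 37 °C. After ice-cold washes and 0.1% SDS lysis, scintillation counts were normalised to BCA protein. Results are fold change vs DMSO, mean ± SEM, one-way ANOVA.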

[1] = Inhibition of NADH:ubiquinone oxidoreductase in rat liver mitochondria incubated for 3 mins
[2] = Apparent permeability in MDCK-MDR1 cells at 10 uM after 30 mins by LC-MS/MS analysis; type: ADME, cell-based, Canis lupus familiaris; conditions: dog
Summary of the method: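 Test article was taken from a 10 mM DMSO stock and diluted in DMEM to a final 10 µM donor solution, with 10 µM propranolol as internal standard. It was applied to hMDR1-MDCK monolayers on filters. Transfer to the receiver compartment was measured over 30 min in both directions, apical-to-basolateral and basolateral-to-apical. Quantification was by LC-MS/MS, n = 3.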

Row | Structure (SMILES) | fold change (FC) (C2C12) | IC50 [1] | Papp at 0.5 h, 10 µM [2]
1 | O=C(O)CCCc1cccs1 | 1.16 |  | 
2 | O=C(CCC(=O)N1CCN(c2ccc(C(F)(F)F)cn2)CC1)c1cccs1 | 1.22 |  | 
3 | O=C(CCCc1cccs1)N1CCN(c2ccccc2)CC1 | 0.96 | 133 µM | 
4 | CN1CCN(C(=O)CCCc2cccs2)CC1 | 0.84 | 161 µM | 
5 | O=C(CCCc1cccs1)N1CCN(c2ccc(C(F)(F)F)c(Cl)n2)CC1 | 1.22 |  | 
6 | O=C(c1cccs1)N1CCN(c2ccc(C(F)(F)F)cc2)CC1 | 0.93 |  | 
7 | O=C(CCCc1cn[nH]c1)N1CCN(c2ccc(C(F)(F)F)cc2)CC1 | 1.35 |  | 
8 | O=C(CCCc1cccs1)N1CCN(c2ncc(C(F)(F)F)cc2Cl)CC1 | 1.13 |  | 
9 | O=C(CCCCCc1cccs1)N1CCN(c2ccc(C(F)(F)F)cc2)CC1 | 1.33 |  | 
10 | COC(=O)CCCc1cccs1 | 1.09 |  | 
11 | Cc1ccc(N2CCN(C(=O)CCCc3cccs3)CC2)cc1 | 1 |  | 
12 | O=C(CCC(=O)N1CCN(c2ncc(C(F)(F)F)cc2Cl)CC1)c1cccs1 | 1.26 |  | 
13 | FC(F)(F)c1ccc(N2CCN(CCCCc3cccs3)CC2)cc1 | 1.36 |  | 
14 | O=C(CCCc1cccs1)N1CCN(c2ccc(C(F)(F)F)cc2Br)CC1 | 1.02 |  | 
15 | O=C(CCCc1cccs1)N1CCC(c2ccccc2)CC1 | 1.25 |  | 
16 | O=C(CCCc1cccs1)N1CCN(c2ccc(C(F)(F)F)cn2)CC1 | 1 |  | 
17 | O=C(CCSc1cccs1)N1CCN(c2ncc(C(F)(F)F)cc2Cl)CC1 | 1.31 |  | 
18 | CCCCCCCC(=O)N1CCN(c2ccc(C(F)(F)F)cc2)CC1 | 1.38 |  | 
19 | O=C(CCCc1cccs1)N1CCN(c2ccc([N+](=O)[O-])cc2)CC1 | 1.06 | 17 µM | 
20 | O=C(CCCc1cccs1)N1CCN(c2ccc(F)cc2)CC1 | 1.16 |  | 
21 | O=C(CCCc1cccs1)NNc1ccc(C(F)(F)F)cc1 | 1.24 |  | 
22 | Nc1ccc(N2CCN(C(=O)CCCc3cccs3)CC2)cc1 | 1.32 |  | 

Row | Structure (SMILES) | fold change (FC) (C2C12) | IC50 [1] | Papp at 0.5 h, 10 µM [2]
23 | CCCCC(=O)N1CCN(c2ccc(C(F)(F)F)cc2)CC1 | 1.28 |  | 
24 | O=C(CCCc1cccs1)Nc1ccc(C(F)(F)F)cc1 | 1.11 | 92 µM | 
25 | O=C(CCCCc1ccccc1)N1CCN(c2ccc(C(F)(F)F)cc2)CC1 | 1.95 | 6 µM | 
26 | O=C(CCCc1cccs1)N1CCN(c2ccccc2C(F)(F)F)CC1 | 0.85 |  | 
27 | COC(=O)CCCCCCCC(=O)N1CCN(c2ccc(C(F)(F)F)cc2)CC1 | 1.08 |  | 
28 | CC(=O)N1CCN(c2ccc(C(F)(F)F)cc2)CC1 | 1.43 |  | 
29 | O=C(Cc1cccs1)N1CCN(c2ccc(C(F)(F)F)cc2)CC1 | 1.33 |  | 
30 | O=C(CCCCc1cccs1)N1CCN(c2ccc(C(F)(F)F)cc2)CC1 | 1.78 | 60 µM | 
31 | O=C(O)CCCCCCCC(=O)N1CCN(c2ccc(C(F)(F)F)cc2)CC1 | 1.38 |  | 
32 | O=C(CCC(=O)N1CCN(c2ccc(C(F)(F)F)cc2)CC1)c1cccs1 | 1.19 |  | 
33 | O=C(CCc1cccs1)N1CCN(c2ccc(C(F)(F)F)cc2)CC1 | 1.09 |  | 
34 | O=C(CCSc1cccs1)N1CCN(c2ccc(C(F)(F)F)cc2)CC1 | 2.14 | 14 µM | 
35 | O=C(CCC(=O)N1CCC(c2ccc(C(F)(F)F)cc2)CC1)c1cccs1 | 1.31 |  | 
36 | O=C(CCCc1cccs1)N1CCN(c2ccc(C(F)(F)F)cc2Cl)CC1 | 1.58 | 46 µM | 
37 | O=C(CCCc1cccs1)N1CCN(C2CCCCC2)CC1 | 1.29 |  | 
38 | O=C(CCCc1cccs1)N1CCC(c2ccc(C(F)(F)F)cc2)CC1 | 2.14 | 15 µM | 
39 | O=C(CCCc1cccs1)N1CCN(c2cc(C(F)(F)F)cc(C(F)(F)F)c2)CC1 | 1.42 |  | 
40 | FC(F)(F)c1cnc(N2CCNCC2)c(Cl)c1 | 1.16 |  | 
41 | COCCNC(=O)CCCCCCCC(=O)N1CCN(c2ccc(C(F)(F)F)cc2)CC1 | 2.35 |  | 
42 | CN1CCN(c2ncc(C(F)(F)F)cc2Cl)CC1 | 0.92 | 67 µM | 
43 | O=C(CCc1ccco1)N1CCN(c2ccc(C(F)(F)F)cc2)CC1 | 1.11 |  | 
44 | CC(C)NCC(O)COc1cccc2ccccc12 (centres undefined) [PROPRANOLOL] |  |  | 21.8 ×10⁻⁶ cm/s
